Rows were chosen to be rich in hits. Some 2.4% of all compounds tested hit in one or more screens of this group.
697 NFkB inh – inhibitors of PMA/ionomycin-induced NF-kB reporter, 697 cells, primary screen, B-cell NF-kB inhibitor project, cell-based, luminescence, uHTS. 330,000 compounds, 0.33% hits. inhibition, % at 4 µM. AID 435022, 2010. 697 B-cell NF-kB luciferase reporter, 16 h; in the data active = inhibition above about 35%
aDG glyco up – activators of alpha-DG glycosylation, primary screen, uHTS, Pro5-aDG cells, AlphaScreen | AID 624168, 2012 | alpha-DG glycosylation AlphaScreen (IIH6); 0% Pro5, 100% B10-LARGE cell signal | 360,000 compounds, 0.22% hits | activation, % at 10 µM;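 active = activation of at least 8% versus controls, or a plate z-score of at least 8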;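 note: Pro5 are CHO cells carrying HIG-tagged alpha-DG that lacks glycosylation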
Jurkat NFkB inh – inhibitors of induced NF-kB luciferase reporter, primary screen, TCR NF-kB activation inhibitor project, cell-based, luminescence, uHTS; Jurkat, PMA/ionomycin-induced NF-kB luciferase reporter; inhibition, % at 4 µM; 330,000 compounds, 0.53% hits; in the data active = inhibition above about 50%
MPTP inh – mitochondrial permeability transition pore inhibitors, primary screen, biochemical, isolated mouse mitochondria, absorbance; Ca2+ swelling absorbance, 30 min; 360,000 compounds, 1.4% hits; inhibition, % at 10 µM;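 active = inhibition of 50% or more, scaled per plate between neutral and stimulator controls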
NR2E3 ag-1 – NR2E3 agonists in two-hybrid cells, primary screen, cell-based, luminescence, CHO-S, Gal4-NCOR/VP16-NR2E3 | Photoreceptor-specific nuclear receptor (Homo sapiens), Q9Y5X4 | luciferase | inhibition of corepressor binding, % at 3.98 µM | 360,000 compounds, 0.35% hits | AID 602229, 2012;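 active = inhibition above the mean of all tested compounds plus 3 SD, cut at about 70% in these data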;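 note: higher means lower luciferase signal from less NR2E3 corepressor binding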
Target sequence (Q9Y5X4 whole entry, looked up, the tested form may be a part): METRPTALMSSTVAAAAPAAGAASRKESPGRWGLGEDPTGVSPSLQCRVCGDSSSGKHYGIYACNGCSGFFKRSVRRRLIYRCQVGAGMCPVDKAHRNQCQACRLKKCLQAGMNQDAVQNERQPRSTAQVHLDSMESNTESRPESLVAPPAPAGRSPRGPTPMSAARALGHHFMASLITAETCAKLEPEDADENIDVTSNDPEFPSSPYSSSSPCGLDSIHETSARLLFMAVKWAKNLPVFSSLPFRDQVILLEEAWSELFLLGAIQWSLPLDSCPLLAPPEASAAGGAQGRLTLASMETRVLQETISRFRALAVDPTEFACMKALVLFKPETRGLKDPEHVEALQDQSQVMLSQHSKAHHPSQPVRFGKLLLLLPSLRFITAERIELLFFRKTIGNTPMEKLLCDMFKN
NR2E3 ag-2 – inhibitors of NR2E3-RetCOR corepressor binding, primary screen, NR2E3 agonist project, biochemical, TR-FRET, GST-NR2E3, biotin-RetCOR; Photoreceptor-specific nuclear receptor (Homo sapiens), Q9Y5X4; 1536-well; inhibition of corepressor binding, % at 4.78 µM; 320,000 compounds, 0.12% hits; AID 2300, 2010;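 active = percent inhibition above the cutoff of mean plus 3 SD of all tested compounds, set per screening campaign, cut at about 20% in these data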
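Format: 1536-well format; test system: GST-NR2E3 and biotin-RetCOR proteins; read-out basis: percent inhibition of TR-FRET ratio; timing: 5 h incubation at 4 °C; detection: time-resolved FRET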
697 NFkB conf – PMA/ionomycin-induced NF-kB reporter inhibitors, 697 retest, confirmation, B-cell NF-kB inhibitor project, cell-based, luminescence, single concentration | shares compounds with 697 NFkB inh | 697 B-cell NF-kB luciferase, 16 h | inhibition, % at 4 µM | 2,000 compounds, 35% hits | AID 449746, 2010; in the data active = inhibition mostly above about 28%, no sharp cut-off; inactive = mostly below about 22%
NR2E3 ag confirm – NR2E3 agonist confirmation in cells, cell-based, luminescence, CHO-S two-hybrid | inhibition, % at 3.98 µM | 2,300 compounds, 51% hits | shares compounds with NR2E3 ag-1 | CHO-S mammalian two-hybrid NR2E3-NCOR, luciferase luminescence;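 active = average inhibition above a cutoff equal to the mean inhibition of all tested compounds plus one SD, cut at about 70% in these data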
VP16 counter – GAL4-VP16 reporter modulators, confirmation, counter-screen for NR2E3 agonist project, cell-based, luminescence, CHO-S, high throughput | CHO-S GAL4-VP16 luciferase reporter | inhibition, % at 3.98 µM | 2,300 compounds, 29% hits | AID 624379, 2012 | shares compounds with NR2E3 ag-1;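 active = mean inhibition above a cutoff equal to the average over all tested compounds plus one standard deviation, cut at about 70% in these data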;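 note: luciferase from a UAS reporter driven by GAL4-VP16 transactivation; higher means less reporter light so more repression of VP16 activity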
Large screens that a line does not name were inactive (follow-up assays come after a bar, where shown).

Cc1sc2ncnc(N[C@@H](Cc3ccccc3)C(=O)O)c2c1C	none
C=CCn1c(/N=C/c2ccc(N(C)C)cc2)nc2ccccc21	none
COc1ccc(NC(=O)NN2CCN(C)CC2)cc1OC	none
O=C(CCCN1C(=O)/C(=C/c2ccccc2Cl)SC1=S)NNC(=O)c1ccncc1	697 NFkB inh 48 | 697 NFkB conf 56 | NR2E3 ag confirm inactive | VP16 counter inactive
O=C(O)CCc1nn2c3ccccc3n(Cc3ccccc3F)c2nc1=O	697 NFkB inh 41 | 697 NFkB conf inactive
O=C(NC(=S)Nc1ccc(F)c([N+](=O)[O-])c1)c1ccccc1F	none
COc1ccc(NC(=O)c2ccc(COc3ccccc3Br)o2)cc1OC	697 NFkB inh 43 | 697 NFkB conf inactive
CN(C)c1cc[n+](Cc2c(Cl)cccc2Cl)cc1	697 NFkB inh 45 | 697 NFkB conf 39
CN(Cc1ccccc1)C(=O)c1csc([C@@H]2O[C@H](CO)[C@@H](O)[C@H]2O)n1	none (no result: 697 NFkB inh, Jurkat NFkB inh, NR2E3 ag-2)
O=c1cc(-c2ccccc2O)nc(-c2ccccc2)[nH]1	none
CCCCn1c(N)c(-c2nc3ccccc3o2)c2c([N+](=O)[O-])nn(C)c(=O)c21	none
CC(C)c1cc(C(=O)NC2CCCc3c2cnn3-c2ccccc2F)no1 (stereo not given)	none | 697 NFkB conf inactive | NR2E3 ag confirm inactive | VP16 counter inactive
O=C1NC[C@H](c2ccccc2)OC(=O)[C@@H](Cc2ccc(F)cc2)C/C=C\C[C@H]1CC(=O)N(CCO)Cc1ccccc1	697 NFkB inh 40 (no result: NR2E3 ag-2) | 697 NFkB conf 24 | NR2E3 ag confirm inactive | VP16 counter inactive
COc1ccc(CNC(=O)[C@H](C)NC(=O)C2CCN(C(=O)[C@@H](N)CCSC)CC2)cc1	none
COc1cc2c(cc1OC)CN(Cc1ccc(C)s1)CC2	none
O=C(/C=C/c1ccccc1Cl)OCC(=O)N1CCc2ccccc21	none (no result: 697 NFkB inh, Jurkat NFkB inh, NR2E3 ag-2)
CCOc1ccc(-c2cc(CCCC(=O)NCc3ccco3)no2)cc1	697 NFkB inh 57 | 697 NFkB conf 46
CN(C)CCCN(C(=O)/C=C/c1cccs1)c1nc2ccc(F)cc2s1	none
CC1CCC(NC(=O)N(CCCl)N=O)CC1 (stereo not given)	none
COc1ccccc1NC(CC(=O)c1ccccc1)C(=O)OCC(=O)c1ccc(C)cc1 (stereo not given)	none
CC(C)(C)c1ccc(-c2noc(CCC(=O)NCC3CCCO3)n2)cc1 (stereo not given)	697 NFkB inh 96, NR2E3 ag-1 83 | 697 NFkB conf 88 | NR2E3 ag confirm 73 | VP16 counter inactive
O=c1cccc2c1c1cc[nH]c3ccc(=O)n2c31	697 NFkB inh 56 | 697 NFkB conf 52
CC(C)(C)c1ccc(-c2noc(CCC(N)=O)n2)cc1	697 NFkB inh 93, NR2E3 ag-1 80 | 697 NFkB conf 94 | NR2E3 ag confirm 78 | VP16 counter 77
Cc1cc(N(C)C)ccc1N=Nc1ccc(N)cc1	697 NFkB inh 69 | 697 NFkB conf 79
COCCCNC(=O)CN1C(=O)COc2ccc(S(=O)(=O)N3CC(C)CC(C)C3)cc21 (stereo not given)	none
CCOC(=O)c1ccc(NC(=O)Nc2ncc(Cl)cc2Cl)cc1	none (no result: aDG glyco up, MPTP inh, NR2E3 ag-1)
O=c1cc(N2CCN(c3cccc(Cl)c3)CC2)[nH]c(=O)n1C1CCCCC1	697 NFkB inh 43 | 697 NFkB conf inactive | NR2E3 ag confirm 93 | VP16 counter inactive
COc1cc(/C=C(\C#N)c2nc3ccccc3[nH]2)cc(Br)c1OCc1ccc(F)cc1	none
CCOc1ccc(C(F)(F)F)cc1NC(=O)c1ccc(OC)c([N+](=O)[O-])c1	697 NFkB inh 40 | 697 NFkB conf inactive
CC(C)(C)c1ccc(-c2noc(CCC(=O)Nc3cccnc3)n2)cc1	697 NFkB inh 91, NR2E3 ag-1 84 | 697 NFkB conf 91 | NR2E3 ag confirm 75 | VP16 counter 79
Cc1c(NC(=O)c2cc(-c3cccs3)nc3ccccc23)c(=O)n(-c2ccccc2)n1C	697 NFkB inh 39 | 697 NFkB conf inactive
O=[N+]([O-])c1ccc(/C=C/c2ccc3ccccc3n2)cc1	none | 697 NFkB conf inactive
COc1ccc(/C=C2/SC(=S)N(CCCC(=O)Nc3cccc(O)c3)C2=O)cc1	697 NFkB inh 63 | 697 NFkB conf 71 | NR2E3 ag confirm inactive | VP16 counter inactive
COc1ccccc1CNC(=O)C1(C)CCN1C(=O)C1(c2ccccc2)CC1 (stereo not given)	none (no result: 697 NFkB inh, Jurkat NFkB inh, NR2E3 ag-2)
Nc1ccc(-c2nc3nc(N)nc(N)c3nc2-c2ccc(N)cc2)cc1	none
O=C(CCCN1C(=O)S/C(=C\C=C\c2ccccc2)C1=O)Nc1ccc(O)cc1	697 NFkB inh 40 | 697 NFkB conf 32 | NR2E3 ag confirm inactive | VP16 counter inactive
O=C(CSc1ncccc1C(=O)O)Nc1ccc2c(c1)OCCO2	none | NR2E3 ag confirm inactive | VP16 counter inactive
CNC(=O)CCc1nc(-c2ccc(C(C)(C)C)cc2)no1	697 NFkB inh 84 | 697 NFkB conf 72 | NR2E3 ag confirm 71 | VP16 counter 76
O=C(NCc1ccco1)c1ccc(S(=O)(=O)N2CCCCC2)cc1	none
CCOc1ccc(-c2cc(CCCC(=O)NCc3ccc(C)cc3)no2)cc1	697 NFkB inh 48 | 697 NFkB conf 37
COc1ccc(CCNC(=O)c2cc3cc(Cl)ccc3nc2N)cc1OC	none (no result: 697 NFkB inh, Jurkat NFkB inh, NR2E3 ag-2) | NR2E3 ag confirm inactive | VP16 counter inactive
Cc1ccc2nc(N3CCN(CCO)CC3)nc(-c3ccccc3)c2c1	none
Cc1cccc(NC(=O)/C(=C\c2cccs2)NC(=O)c2ccccc2)c1	none | NR2E3 ag confirm inactive | VP16 counter inactive
Cc1noc(C)c1S(=O)(=O)Nc1ccc(O)c2c(=O)cc(-c3ccccc3Cl)oc12	none
O=C(C[C@@H]1C/C=C\C[C@@H](Cc2ccc(F)cc2)C(=O)OC[C@H]2CCCN2C1=O)NCCO	none (no result: NR2E3 ag-2)
